According to ChEMBL document CHEMBL1122278, “Gastric antisecretory 9H-xanthen-9-amines” (1983):

Legend:
Rattus norvegicus [1] = assay: Gastric antisecretory activity in pylorus ligated rat at a concentration of 50 mg/kg perorally, expressed as % decrease in mean titratable acid output of gastric juice in treated vs. control groups.; type: functional; conditions: route oral
Outline: (§1)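 Male Carworth Farms rats (270–360 g), fasted 18 h with water; compound in PEG 200 by gavage 1 h before pylorus ligation under ether. Killed 2 h after ligation; juice centrifuged, volume and pH measured, supernatant titrated with NaOH to pH 7.4, output = volume × titre. Mean of six to seven animals against controls.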

Rattus norvegicus [2] = assay: Gastric antisecretory activity in pylorus-ligated rat at a concentration of 50 mg/kg perorally, expressed as increase in mean pH.; type: functional; conditions: route oral; outline: as §1
Rattus norvegicus [3] = assay: Gastric antisecretory activity in pylorus-ligated rat at a concentration of 50 mg/kg po, expressed as increase in mean pH; NS means no significant change; type: functional, organism-based; set-up: dose 50 mg/kg; outline: as §1
Rattus norvegicus [4] = assay: Gastric antisecretory activity in pylorus ligated rat at a concentration of 50 mg/kg po, expressed as % decrease in mean titratable acid output of gastric juice in treated vs. control groups; NS means no significant change.; type: functional, organism-based; set-up: dose 50 mg/kg; outline: as §1
Rattus norvegicus [5] = assay: Effect of peroral administration of compound on acid secretion inhibition in the PLR; Value ranges from 4.1-12.1; type: functional
Rattus norvegicus [6] = assay: Effect of intraduodenal administration of compound on acid secretion inhibition in the PLR; Value ranges from 0.9-4.7; type: functional
Rattus norvegicus [7] = assay: Effect of peroral administration of compound on acid secretion inhibition in the PLR; NS means no significant dose response.; type: functional, organism-based
Outline: (§2)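 Rats (male Carworth Farms, 270–360 g) fasted 18 h; compound in PEG 200 by gavage 1 h before pylorus ligation under ether, six per group. Gastric contents collected 2 h post-ligation; pH, volume, titre (NaOH to pH 7.4) measured, output = volume × titre.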

Rattus norvegicus [8] = assay: Effect of intraduodenal administration of compound on acid secretion inhibition in the PLR; Value ranges from 0.5-2.7; type: functional
Rattus norvegicus [9] = assay: Effect of peroral administration of compound on acid secretion inhibition in the PLR; Value ranges from 8.8-14.7; type: functional
Rattus norvegicus [10] = assay: Effect of intraduodenal administration of compound on acid secretion inhibition in the PLR; Value ranges from 4.7-9; type: functional
Rattus norvegicus [11] = assay: Gastric antisecretory activity, in pylorus ligated rat (PLR,50 mg/kg po), expressed as increase in mean pH; type: functional; outline: as §1
Rattus norvegicus [12] = assay: Gastric antisecretory activity, in pylorus ligated rat (PLR,50 mg/kg po), expressed as % decrease in mean titratable acid output of gastric juice in treated vs. control groups; type: functional; outline: as §1
Rattus norvegicus [13] = assay: Gastric antisecretory activity in pylorus-ligated rat at a concentration of 50 mg/kg po, expressed as increase in mean pH; NS means no significant change.; type: functional, organism-based; set-up: dose 50 mg/kg; outline: as §1
Rattus norvegicus [14] = assay: Effect of peroral administration of compound on acid secretion inhibition in the PLR;Value ranges from 3.6-12.2; type: functional; outline: as §2
Rattus norvegicus [15] = assay: Effect of peroral administration of compound on acid secretion inhibition in the PLR; Value ranges from 2.6-8.5; type: functional; outline: as §2
Rattus norvegicus [16] = assay: Effect of intraduodenal administration of compound on acid secretion inhibition in the PLR; Value ranges from 0.5-4.4; type: functional
Rattus norvegicus [17] = assay: Effect of intravenous administration of compound on acid secretion inhibition in the PLR; Value ranges from 1.5-9.5; type: functional
Outline: (§3)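 Male Carworth Farms rats (270–360 g), fasted 18 h, pylorus ligated under ether; compound in PEG 200 given intravenously at ligation, six rats per group. Gastric contents taken 2 h after ligation, centrifuged, titrated with NaOH to pH 7.4; output = volume × titre.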

Rattus norvegicus [18] = assay: Effect of intravenous administration of compound on acid secretion inhibition in the PLR; Value ranges from 0.7-5.0; type: functional; outline: as §3
Rattus norvegicus [19] = assay: Effect of peroral administration of compound on acid secretion inhibition in the PLR; Value ranges from 4.0-13.6; type: functional; outline: as §2
Rattus norvegicus [20] = assay: Effect of intraduodenal administration of compound on acid secretion inhibition in the PLR; Value ranges from 0.6-6.7; type: functional
Rattus norvegicus [21] = assay: Effect of intraduodenal administration of compound on acid secretion inhibition in the PLR; Value ranges from 0.2-2.1; type: functional
Rattus norvegicus [22] = assay: Effect of peroral administration of compound on acid secretion inhibition in the PLR; Value ranges from 4.3-16.3; type: functional; outline: as §2
Rattus norvegicus [23] = assay: Effect of intraduodenal administration of compound on acid secretion inhibition in the PLR; Value ranges from 0.3-2.9; type: functional
Rattus norvegicus [24] = assay: Effect of intravenous administration of compound on acid secretion inhibition in the PLR; Value ranges from 1.8-5.9; type: functional; outline: as §3
Rattus norvegicus [25] = assay: Effect of intravenous administration of compound on acid secretion inhibition in the PLR; Value ranges from 4.0-19.3; type: functional; outline: as §3

| Compound | Delta TAO (Rattus norvegicus [1]) | Delta pH (Rattus norvegicus [2]) | also measured |
| --- | --- | --- | --- |
| NC1c2ccccc2Oc2ccccc21 | 93 | 4.5 |  |
| c1cncc(NC2c3ccccc3Oc3ccccc32)c1 |  |  | Delta pH (Rattus norvegicus [3]): Not significant; Delta TAO (Rattus norvegicus [4]): Not significant |
| c1ccc(CNC2c3ccccc3Oc3ccccc32)cc1 | 69 | 1.9 |  |
| CC(Cc1ccccn1)NC1c2ccccc2Oc2ccccc21 (stereo unspecified) | 89 | 3.8 | Acid output (Rattus norvegicus [5]): 7.3 u equiv of [H+] 2hr-1; Volume (Rattus norvegicus [6]): 2.2 ml 2hr-1; ED50 (Rattus norvegicus [7]): Not significant; Acid output (Rattus norvegicus [8]): 1.3 u equiv of [H+] 2hr-1; ED50 (Rattus norvegicus [9]): 11.4 m equiv [H+] l-1; ED50 (Rattus norvegicus [10]): 6.3 m equiv [H+] l-1 |
| NS(=O)(=O)NC1c2ccccc2Oc2ccccc21 | 87 | 2 |  |
| c1ccc(NNC2c3ccccc3Oc3ccccc32)nc1 | 73 | 1.4 |  |
| CCN1CCCC(N(C)C2c3ccccc3Oc3ccccc32)C1 (stereo unspecified) | 98 | 5.1 |  |
| CC(CCCc1ccccn1)NC1c2ccccc2Oc2ccccc21 (stereo unspecified) | 100 | 6.1 |  |
| c1ccc(CCNC2c3ccccc3Oc3ccccc32)nc1 | 99 | 5.9 |  |
| CCO/C(C)=N\C1c2ccccc2Oc2ccccc21 |  |  | Delta pH (Rattus norvegicus [11]): 4.4; Delta TAO (Rattus norvegicus [12]): 97 |
| O=S1(=O)CCC(NC2c3ccccc3Oc3ccccc32)C1 (stereo unspecified) | 57 | 1.5 |  |
| c1ccc(N2CCN(C3c4ccccc4Oc4ccccc43)CC2)nc1 |  |  | Delta pH (Rattus norvegicus [3]): Not significant; ED50 (Rattus norvegicus [4]): Not significant |
| c1cncc(C2CCCN2C2c3ccccc3Oc3ccccc32)c1 (stereo unspecified) | 65 | 1.8 |  |
| O=C(NC1c2ccccc2Oc2ccccc21)OCc1ccccc1 |  |  | Delta TAO (Rattus norvegicus [4]): Not significant; Delta pH (Rattus norvegicus [13]): Not significant |
| O=C(NC1c2ccccc2Oc2ccccc21)c1ccccc1O |  |  | Delta TAO (Rattus norvegicus [4]): Not significant; Delta pH (Rattus norvegicus [13]): Not significant |
| CC(=N)NC1c2ccccc2Oc2ccccc21 | 88 | 1.1 |  |
| c1cncc(CNC2c3ccccc3Oc3ccccc32)c1 | 94 | 4.2 |  |
| CN1CCCN(C2c3ccccc3Oc3ccccc32)CC1 | 92 | 4.6 |  |
| CCOC(=O)N1CCN(C2c3ccccc3Oc3ccccc32)CC1 |  | 2.2 |  |
| c1ccc2c(c1)Oc1ccccc1C2N1CCNCC1 | 98 | 5.3 |  |
| C=CCN(CC=C)C1c2ccccc2Oc2ccccc21 |  | 1.3 |  |
| CC1=NCCN1CCNC1c2ccccc2Oc2ccccc21 | 88 | 3 |  |
| CCN(CCc1ccccn1)C1c2ccccc2Oc2ccccc21 | 86 | 4.3 |  |
| c1cnc(NC2c3ccccc3Oc3ccccc32)nc1 | 48 |  | Delta pH (Rattus norvegicus [3]): Not significant |
| c1ccc2c(c1)Oc1ccccc1C2Nc1nccs1 |  |  | Delta pH (Rattus norvegicus [3]): Not significant |

| Compound | Delta TAO (Rattus norvegicus [1]) | Delta pH (Rattus norvegicus [2]) | also measured |
| --- | --- | --- | --- |
| CN1CCN(C2c3ccccc3Oc3ccccc32)CC1 | 97 | 5.4 | ED50 (Rattus norvegicus [7]): Not significant; ED50 (Rattus norvegicus [14]): 6.8 mg/kg |
| CN(C1c2ccccc2Oc2ccccc21)C1c2ccccc2Oc2ccccc21 | 72 |  | Delta pH (Rattus norvegicus [13]): Not significant |
| CN(Cc1cccnc1)C1c2ccccc2Oc2ccccc21 | 92 | 3.6 |  |
| c1ccc(NNC2c3ccccc3Oc3ccccc32)cc1 |  |  | Delta pH (Rattus norvegicus [3]): Not significant |
| CN1CCC(NC2c3ccccc3Oc3ccccc32)CC1 | 99 | 6.4 |  |
| C=CCNC1c2ccccc2Oc2ccccc21 |  | 4.4 | Delta TAO (Rattus norvegicus [4]): Not significant |
| c1ccc(CCCNC2c3ccccc3Oc3ccccc32)nc1 | 99 | 5.7 |  |
| c1ccc2c(c1)Oc1ccccc1C2NC1CN2CCC1CC2 (stereo unspecified) | 65 | 2.4 |  |
| CN(CCc1ccccn1)C1c2ccccc2Oc2ccccc21 | 99 | 5.6 | ED50 (Rattus norvegicus [7]): Not significant; ED50 (Rattus norvegicus [15]): 4.8 mg/kg |
| NC(=O)N(O)C1c2ccccc2Oc2ccccc21 |  |  | Delta pH (Rattus norvegicus [11]): 1.9; Delta TAO (Rattus norvegicus [12]): 88 |
| CN(C)C1CCN(C2c3ccccc3Oc3ccccc32)CC1 | 97 | 5.8 |  |
| c1ccc2c(c1)Oc1ccccc1C2NCC1CCCCO1 (stereo unspecified) | 87 | 3.6 |  |
| c1ccc2c(c1)Oc1ccccc1C2NCCn1ccnc1 | 98 | 5.8 | ED50 (Rattus norvegicus [16]): 1.7 mg/kg; ED50 (Rattus norvegicus [17]): 3.3 mg/kg; ED50 (Rattus norvegicus [18]): 2 mg/kg; ED50 (Rattus norvegicus [19]): 7.7 mg/kg; ED50 (Rattus norvegicus [7]): Not significant; ED50 (Rattus norvegicus [20]): 2.4 mg/kg |
| CS(=O)(=O)NC1c2ccccc2Oc2ccccc21 |  |  | Delta pH (Rattus norvegicus [3]): Not significant; Delta TAO (Rattus norvegicus [4]): Not significant |
| CN(C)C1CCCN(C2c3ccccc3Oc3ccccc32)C1 (stereo unspecified) | 80 | 3.1 | ED50 (Rattus norvegicus [21]): 0.9 mg/kg; ED50 (Rattus norvegicus [22]): 8.9 mg/kg; ED50 (Rattus norvegicus [23]): 1.2 mg/kg; ED50 (Rattus norvegicus [24]): 3.2 mg/kg; ED50 (Rattus norvegicus [7]): Not significant; ED50 (Rattus norvegicus [25]): 6.3 mg/kg |
| c1ccc2c(c1)Oc1ccccc1C2NCc1ccncc1 | 77 | 3.6 |  |
| c1ccc2c(c1)Oc1ccccc1C2NC1=NCCS1 | 95 | 3.6 |  |
| c1ccc2c(c1)Oc1ccccc1C2NCCN1CCOCC1 | 47 | 2.6 |  |
| O=S(=O)(NC1c2ccccc2Oc2ccccc21)c1ccccc1 |  |  | Delta pH (Rattus norvegicus [3]): Not significant; Delta TAO (Rattus norvegicus [4]): Not significant |
| O=C1CCC(=O)N1C1c2ccccc2Oc2ccccc21 |  |  | Delta TAO (Rattus norvegicus [4]): Not significant; Delta pH (Rattus norvegicus [13]): Not significant |
| O=CNNC1c2ccccc2Oc2ccccc21 |  |  | Delta pH (Rattus norvegicus [11]): 2; Delta TAO (Rattus norvegicus [12]): 80 |
| CN(C)CC1CCCCN1C1c2ccccc2Oc2ccccc21 (stereo unspecified) | 95 | 5.2 |  |
| Cc1cc(C)n(C2c3ccccc3Oc3ccccc32)n1 |  |  | Delta pH (Rattus norvegicus [3]): Not significant; Delta TAO (Rattus norvegicus [4]): Not significant |
| c1ccc(CNC2c3ccccc3Oc3ccccc32)nc1 | 96 | 4.8 |  |
